Test results published in ChEMBL document CHEMBL3525945, “Metabolic switching of BILR 355 in the presence of ritonavir. II. Uncovering novel contributions by gut bacteria and aldehyde oxidase” (Drug Metab Dispos, 2012).

Tests used:
Cytochrome P450 2C9 = Cytochrome P450 2C9 (Homo sapiens, UniProt P11712); assay: Activity at recombinant CYP2C9 (unknown origin) expressed in baculovirus-infected insect cells assessed as enzyme-mediated drug depletion at 1 to 10 uM by LC-MS/MS analysis in presence of NADPH; format: ADME
Method in brief: (§1)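 BILR 402 (1 or 10 μM) with baculovirus/insect-cell recombinant CYPs, levels scaled to average liver content (1A2 2, 2A6 1, 2B6 0.1, 2C9 1.5, 2C19 1.5, 2D6 0.3, 3A4 5 pmol/mL). Buffer 0.1 M potassium phosphate, 5 mM MgCl2, pH 7.4; 2.5 mM NADPH; 37 °C. Non-transfected insect microsomes served as controls. Aliquots taken 0.5–30 min and acetonitrile-quenched; depletion measured by LC-MS/MS with isotope-labelled internal standard.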

Cytochrome P450 2D6 = Cytochrome P450 2D6 (Homo sapiens, UniProt P10635); assay: Activity at recombinant CYP2D6 (unknown origin) expressed in baculovirus-infected insect cells assessed as enzyme-mediated drug depletion at 1 to 10 uM by LC-MS/MS analysis in presence of NADPH; format: ADME; method in brief: as §1
[1] = Drug metabolism in human liver S9 fraction assessed as BILR355 formation at 10 uM by LC-MS/MS analysis in absence of NADPH; format: ADME; settings: s9, 10 µM
Method in brief: (§2)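 BILR 402 (10 μM final) was incubated with human liver S9 or cytosol (1 mg/mL protein) in 0.05 M potassium phosphate pH 7.4 at 37 °C. Runs were done with or without 2.5 mM NADPH. Samples at 10, 20, 30 and 60 min were quenched in nevirapine/acetonitrile, filtered and analysed by LC-MS/MS; duplicate.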

Liver cytosol [2] = assay: Drug metabolism in human liver cytosol assessed as BILR355 formation at 10 uM by LC-MS/MS analysis; format: ADME, tissue-based; method in brief: as §2
Cytochrome P450 3A4 [3] = biological target: T1, Cytochrome P450 3A4 (Homo sapiens, UniProt P08684); assay: Activity at recombinant CYP3A4 (unknown origin) expressed in baculovirus-infected insect cells assessed as enzyme-mediated drug depletion at 1 to 10 uM by LC-MS/MS analysis in presence of NADPH; format: ADME; settings: TDE = time-dependent effect; method in brief: as §1
Cytochrome P450 3A4 [4] = biological target: T1, Cytochrome P450 3A4; assay: Activity at recombinant CYP3A4 (unknown origin) expressed in baculovirus-infected insect cells assessed as enzyme-mediated drug depletion by measuring compound level at 1 uM after 4 mins by LC-MS/MS analysis in presence of NADPH; format: ADME
Method in brief: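 rCYP3A4 (5 pmol/mL) incubated with BILR 402 at 1 or 10 μM in 0.1 M potassium phosphate/5 mM MgCl2, pH 7.4, with NADPH at 37 °C. Remaining BILR 402 and BILR 355 formed were read at 4 min by LC-MS/MS against a labelled internal standard.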

Liver cytosol [5] = assay: Drug metabolism in human liver cytosol assessed as BILR516-18O and BILR516-16O metabolite formation at 5 uM after 60 mins by 18O incorporation based LC-MS/MS analysis; format: ADME, tissue-based; settings: 1 h
Method in brief: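 BILR 402 (5 μM final) was incubated with human liver cytosol in 0.05 M potassium phosphate buffer made with 100% H2^16O or H2^16O/H2^18O 82:18 (v/v), at 37 °C without NADPH. […] The M+2 isotope contribution was subtracted before calculating peak-area ratios; n=2.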

Aldehyde oxidase [6] = biological target: T2, Aldehyde oxidase (Homo sapiens, UniProt Q06278); assay: Activity at human recombinant AO expressed in Escherichia coli cells assessed as enzyme-mediated BILR516 metabolite formation at 5 uM by LC-MS/MS analysis; format: ADME
T2 sequence (Q06278 whole entry): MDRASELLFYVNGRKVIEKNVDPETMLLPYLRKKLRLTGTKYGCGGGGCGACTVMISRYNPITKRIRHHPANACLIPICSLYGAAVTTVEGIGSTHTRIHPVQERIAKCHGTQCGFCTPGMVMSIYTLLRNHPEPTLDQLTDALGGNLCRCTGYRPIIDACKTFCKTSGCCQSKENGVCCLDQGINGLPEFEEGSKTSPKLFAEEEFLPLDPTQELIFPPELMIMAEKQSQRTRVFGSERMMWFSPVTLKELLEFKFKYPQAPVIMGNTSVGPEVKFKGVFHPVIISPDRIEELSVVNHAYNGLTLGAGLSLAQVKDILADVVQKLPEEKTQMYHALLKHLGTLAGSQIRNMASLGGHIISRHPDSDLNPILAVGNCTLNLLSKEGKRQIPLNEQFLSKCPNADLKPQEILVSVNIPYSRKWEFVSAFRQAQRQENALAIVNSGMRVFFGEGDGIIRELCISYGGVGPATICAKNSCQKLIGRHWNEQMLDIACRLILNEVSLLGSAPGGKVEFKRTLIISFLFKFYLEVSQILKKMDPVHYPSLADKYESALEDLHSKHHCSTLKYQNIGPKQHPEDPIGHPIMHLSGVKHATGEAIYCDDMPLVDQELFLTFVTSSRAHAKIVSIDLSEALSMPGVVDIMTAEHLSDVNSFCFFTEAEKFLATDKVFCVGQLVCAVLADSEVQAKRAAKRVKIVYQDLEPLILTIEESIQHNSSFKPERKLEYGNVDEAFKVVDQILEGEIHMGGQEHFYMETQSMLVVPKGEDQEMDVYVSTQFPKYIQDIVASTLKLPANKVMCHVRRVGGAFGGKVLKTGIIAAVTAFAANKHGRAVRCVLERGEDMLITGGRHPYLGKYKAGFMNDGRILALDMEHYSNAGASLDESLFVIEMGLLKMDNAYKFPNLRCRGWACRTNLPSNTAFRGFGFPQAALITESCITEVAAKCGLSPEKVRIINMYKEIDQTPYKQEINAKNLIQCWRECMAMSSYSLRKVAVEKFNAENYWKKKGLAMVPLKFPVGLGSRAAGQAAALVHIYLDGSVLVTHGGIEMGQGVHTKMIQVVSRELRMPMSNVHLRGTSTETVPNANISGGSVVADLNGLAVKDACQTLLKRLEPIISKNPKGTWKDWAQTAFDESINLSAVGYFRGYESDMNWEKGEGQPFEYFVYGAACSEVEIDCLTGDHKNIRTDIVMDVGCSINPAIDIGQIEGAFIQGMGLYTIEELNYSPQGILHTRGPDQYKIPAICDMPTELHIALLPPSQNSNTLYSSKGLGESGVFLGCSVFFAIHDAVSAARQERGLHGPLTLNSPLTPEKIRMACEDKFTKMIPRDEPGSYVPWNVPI
Method in brief: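 BILR 402 (5 μM final) incubated with cytosolic extract of E. coli expressing human AO, or control E. coli cytosol lacking AO, 0.1 mg/mL protein, 0.05 M potassium phosphate pH 7.4, 37 °C.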

Aldehyde oxidase [7] = biological target: T2, Aldehyde oxidase; assay: Drug metabolism in human liver cytosol assessed as intrinsic clearance for high affinity low capacity site aldehyde-oxidase-mediated BILR516 metabolite formation measured per mg protein after 10 mins by Eadie-Hofstee plot analysis; format: ADME, tissue-based
Method in brief: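 Human liver cytosol (0.1 mg/mL) was incubated with BILR 402 at 12 concentrations, 0.061–125 μM, for 10 min at 37 °C in 0.05 M potassium phosphate pH 7.4 without NADPH, within the linear range for protein and time. […] Apparent Km and Vmax were derived from the kinetic data.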

T1 sequence (P08684 whole entry): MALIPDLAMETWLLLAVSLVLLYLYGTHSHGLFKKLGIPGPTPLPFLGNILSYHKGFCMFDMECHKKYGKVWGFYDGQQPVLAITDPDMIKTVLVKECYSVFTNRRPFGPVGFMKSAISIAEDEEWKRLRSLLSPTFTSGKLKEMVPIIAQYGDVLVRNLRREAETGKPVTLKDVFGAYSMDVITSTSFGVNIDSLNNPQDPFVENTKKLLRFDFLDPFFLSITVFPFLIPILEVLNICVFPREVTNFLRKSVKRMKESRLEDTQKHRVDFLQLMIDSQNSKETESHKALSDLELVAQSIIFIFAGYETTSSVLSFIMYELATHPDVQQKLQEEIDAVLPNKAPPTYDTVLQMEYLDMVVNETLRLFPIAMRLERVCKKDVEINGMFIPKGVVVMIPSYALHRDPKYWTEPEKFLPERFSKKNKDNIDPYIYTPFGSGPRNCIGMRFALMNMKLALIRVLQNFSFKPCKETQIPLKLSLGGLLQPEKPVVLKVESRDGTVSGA
Cytochrome P450 2D6, sequence (P10635 whole entry): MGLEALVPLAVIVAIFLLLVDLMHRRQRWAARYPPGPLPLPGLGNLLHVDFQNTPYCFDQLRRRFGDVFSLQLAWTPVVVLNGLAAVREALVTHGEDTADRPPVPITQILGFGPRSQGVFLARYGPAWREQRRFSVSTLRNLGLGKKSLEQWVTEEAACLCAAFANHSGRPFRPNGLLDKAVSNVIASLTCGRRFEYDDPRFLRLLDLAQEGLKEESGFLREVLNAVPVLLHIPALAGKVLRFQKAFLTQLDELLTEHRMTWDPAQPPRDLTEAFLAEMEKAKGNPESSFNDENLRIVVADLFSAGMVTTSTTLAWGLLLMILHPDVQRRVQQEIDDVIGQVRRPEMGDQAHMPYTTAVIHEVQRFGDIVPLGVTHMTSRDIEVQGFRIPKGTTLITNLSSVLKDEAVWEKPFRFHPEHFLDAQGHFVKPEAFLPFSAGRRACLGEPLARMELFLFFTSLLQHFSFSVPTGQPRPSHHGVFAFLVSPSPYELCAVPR
Cytochrome P450 2C9, sequence (P11712 whole entry): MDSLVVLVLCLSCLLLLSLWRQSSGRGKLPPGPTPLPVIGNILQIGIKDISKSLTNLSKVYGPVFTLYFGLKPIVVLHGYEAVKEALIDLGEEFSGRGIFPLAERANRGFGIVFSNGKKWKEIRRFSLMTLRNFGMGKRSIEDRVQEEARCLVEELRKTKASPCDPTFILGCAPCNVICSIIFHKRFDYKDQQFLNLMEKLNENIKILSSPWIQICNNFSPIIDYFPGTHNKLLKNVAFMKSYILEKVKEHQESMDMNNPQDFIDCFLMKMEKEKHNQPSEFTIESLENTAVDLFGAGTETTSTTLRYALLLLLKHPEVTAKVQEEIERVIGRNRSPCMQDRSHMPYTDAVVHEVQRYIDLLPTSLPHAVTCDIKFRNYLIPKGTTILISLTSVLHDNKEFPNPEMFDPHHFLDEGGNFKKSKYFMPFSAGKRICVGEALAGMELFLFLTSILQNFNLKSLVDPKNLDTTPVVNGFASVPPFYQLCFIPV

## CCN1c2ncc(CCOc3ccnc4ccccc34)cc2C(=O)N(C)c2cccnc21
Cytochrome P450 2C9
  Drug metabolism: metabolite_not_detected
Cytochrome P450 2D6
  Drug metabolism: metabolite_not_detected
[1]
  Drug metabolism: metabolite_not_detected
Liver cytosol [2]
  Drug metabolism: metabolite_not_detected
Cytochrome P450 3A4 [3]
  Drug metabolism: tde
Cytochrome P450 3A4 [4]
  Drug metabolism: 0.25 µM
Liver cytosol [5]
  Drug metabolism: metabolite_detected
Aldehyde oxidase [6]
  Drug metabolism: metabolite_detected
Aldehyde oxidase [7]
  CLHH: 437 µL/min/mg
